Measured values: ChEMBL document CHEMBL2093137, “WHO-TDR NTD Screening”
Values after ≈ are worked out from the molar mass of the structure shown.

Tests used:
Schistosoma mansoni [1] = experiment: (§1) WHO-TDR: Schistosomiasis; format: functional; set-up: concentration or dose not given beside the values
How it was run: (§2)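 Larval and/or adult Schistosoma mansoni (Puerto Rican strain) were tested whole against 10,000 diverse compounds from Life Chemicals. The procedure was a previously published standard one, using a reference drug as positive control. Results are expressed as percent inhibition and IC50.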

Leishmania infantum = experiment: WHO-TDR: Leishmaniasis; format: functional, organism-based, Mus musculus; details: Macrophage
How it was run: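 A diverse library of 10,000 compounds from Life Chemicals, filtered for drug-likeness and reactive groups, was screened against whole organisms. The targets were intracellular amastigotes of Leishmania infantum MHOM/MA(BE)/67 growing in murine peritoneal macrophages. Previously published standard procedures were followed, with a reference drug as positive control. Antiparasitic potency is given as IC50.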

Trypanosoma cruzi = experiment: WHO-TDR: Chagas disease; format: functional, organism-based, Homo sapiens; details: MRC5
How it was run: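 Each IC50 reflects antiparasitic potency against intracellular amastigotes of Trypanosoma cruzi Tulahuen CL2 beta-galactosidase strain. These were cultured in MRC-5SV2 human lung fibroblasts and exposed to a 10,000-compound diverse Life Chemicals library screened according to published standard procedures with a reference drug as positive control.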

Brugia malayi [2] = experiment: (§3) WHO-TDR: Lymphatic Filariasis; format: functional; set-up: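 tested at 10 µM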
How it was run: (§4)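 Percent inhibition and IC50 describe activity against Brugia malayi microfilariae in a whole-organism screen. The screen used previously published standard procedures with reference drugs as positive controls. Compounds came from a diverse Life Chemicals library of 10,000, filtered for drug-likeness and reactive groups.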

[3] = WHO-TDR: Cytotoxicity; format: toxicity, cell-based; details: human, MRC5 cells
Schistosoma mansoni [4] = experiment: as §1; format: functional, organism-based; how it was run: as §2
Onchocerca ochengi = experiment: (§5) WHO-TDR: Onchocerciasis; format: functional; set-up: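 at 12.5 µM on microfilariae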
How it was run: (§6)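 Onchocerca ochengi or Onchocerca lienalis, animal pathogens used as surrogates for the human parasite, were screened as whole microfilariae against a 10,000-compound diverse library from Life Chemicals. The reported measures of activity are percent inhibition and IC50.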

Plasmodium falciparum K1 = experiment: WHO-TDR: Malaria; format: functional, organism-based, Homo sapiens; details: Erythrocyte
How it was run: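 A diverse library of 10,000 compounds from Life Chemicals, filtered for drug-likeness and reactive groups, was screened against the intra-erythrocytic Plasmodium falciparum K1 strain in human red blood cells. Previously published standard procedures were followed, with a reference drug as positive control. Antiplasmodial potency is given as IC50.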

[5] = tested on: Trypanosoma brucei brucei; experiment: WHO-TDR: Human African Trypanosomiasis (HAT); format: functional, organism-based; details: Squib-427
How it was run: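 A diverse library of 10,000 compounds from Life Chemicals, filtered for drug-likeness and reactive groups, was screened against bloodstream forms of Trypanosoma brucei Squib 427 strain in a whole-organism assay. Previously published standard procedures were followed, with reference drugs serving as positive controls. Antiparasitic potency is given as IC50.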

Brugia malayi [6] = experiment: as §3; format: functional, organism-based; how it was run: as §4
Brugia malayi [7] = experiment: as §3; format: functional; set-up: concentration or dose not given beside the values; how it was run: as §4; remark: listed apart in the source
Onchocerca lienalis = experiment: as §5; format: functional; set-up: concentration or dose not given beside the values; how it was run: as §6;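 note: at 12.5 µM on microfilariae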

SMILES	% Inhibition (Schistosoma mansoni [1]) [%]	IC50 (Leishmania infantum) [µg/mL]	IC50 (Trypanosoma cruzi) [µg/mL]	% Inhibition (Brugia malayi [2]) [%]	IC50 [3] [µg/mL]	IC50 (Schistosoma mansoni [4]) [µg/mL]	% Inhibition (Onchocerca ochengi) [%]	IC50 (Plasmodium falciparum K1) [µg/mL]	IC50 [5] [µg/mL]	IC50 (Brugia malayi [6]) [µM]	% Inhibition (Brugia malayi [7]) [%]	% Inhibition (Onchocerca lienalis) [%]
O=C(CCC1CCCCC1)N1CCN(c2ccc(-c3cccnc3)nn2)CC1	100	> 11.4	4.89 (≈ 12.9 µM)	33.33	> 11.4	3.15 (≈ 8.3 µM)	50	6.4 (≈ 16.9 µM)	> 11.4			
C#CCn1/c(=N\C(=O)c2cc(C)no2)sc2cc(S(N)(=O)=O)ccc21	100	> 11.3	> 11.3	0	> 11.3	3.16 (≈ 8.39 µM)	0	> 11.3	> 11.3			
COc1ccc(Cl)cc1C(=O)NCCOc1ccc2nnc(-c3ccc(F)cc3)n2n1	100	4.29 (≈ 9.71 µM)	> 13.3	33.33	> 13.3	3.58 (≈ 8.1 µM)	0	> 13.3	> 13.3			
O=C(NCCOc1ccc2nnc(-c3ccccc3)n2n1)c1ccccc1C(F)(F)F	100	> 12.8	> 12.8	33.33	> 12.8	3.38 (≈ 7.91 µM)	0	> 12.8	> 12.8			
CCOC(=O)c1oc2ccccc2c1NC(=O)c1cc(C)no1	100	> 9.43	> 9.43	20	> 9.43	2.21 (≈ 7.03 µM)	0	> 9.43	> 9.43			
O=S(=O)(c1ccccc1Cl)N1CCN(c2ccc(-c3ccco3)nn2)CC1	100	> 12.1	> 12.1	0	> 12.1	2.79 (≈ 6.89 µM)	0	> 12.1	> 12.1			
O=C(Nc1nccs1)c1ccc2c(c1)CCCC2	0	> 7.75	> 7.75	100	> 7.75			> 7.75	> 7.75	5.19	25	0
O=C(CSc1nnc(NC(=O)C23CC4CC(CC(C4)C2)C3)s1)Nc1nccs1	0	4.23 (≈ 9.71 µM)	> 13.1	100	> 13.1			> 13.1	> 13.1	6.3	33.33	33.34
O=C(CCS(=O)(=O)c1ccccc1)N(CCCN1CCOCC1)c1nc2ccccc2s1	0	5.81 (≈ 12.3 µM)	8.52 (≈ 18 µM)	100	2.88 (≈ 6.09 µM)			> 15.3	4.9 (≈ 10.3 µM)	6.05	60	9.31
CN(Cc1ccco1)S(=O)(=O)c1ccc(C(=O)Nc2nc3c(s2)CSc2ccccc2-3)cc1	91.7	> 14.9	3.86 (≈ 7.76 µM)	100	> 14.9			> 14.9	2.24 (≈ 4.49 µM)	3.97	40	0
O=C(Cc1csc(NC(=O)C2CCC(=O)N2)n1)NCc1ccccn1 (configuration not stated)	100	> 10.8	> 10.8	20	> 10.8	2.48 (≈ 6.9 µM)	0	> 10.8	> 10.8			
O=C(CCCSc1ccc(F)cc1)N1CCN(c2nc3ccc(Cl)cc3s2)CC1	0	4.37 (≈ 9.71 µM)	> 13.5	100	> 13.5			> 13.5	> 13.5	3.54	40	12.34
COc1ccccc1C(=O)NCCSc1c(-c2ccccc2)[nH]c2ccccc12	0	> 12.1	2.91 (≈ 7.24 µM)	100	> 12.1			5.19 (≈ 12.9 µM)	4.03 (≈ 10 µM)	4.61	25	0
O=C(CSc1nnc(NC(=O)C2CCCCC2)s1)Nc1ccccc1C(F)(F)F	0	> 13.3	> 13.3	100	> 13.3			> 13.3	> 13.3	3.58	0	0
Cc1[nH]c2ccccc2c1SCCNC(=O)c1c(-c2ccccc2Cl)noc1C	0	> 12.8	> 12.8	100	> 12.8			> 12.8	> 13.6	4.49	25	20
O=C(c1ccccc1F)N1CCN(c2ccc(-c3ccccn3)nn2)CC1	100	> 10.9	0.375 (≈ 1.03 µM)	33.33	2.77 (≈ 7.63 µM)	2.36 (≈ 6.49 µM)	100	0.396 (≈ 1.09 µM)	1.59 (≈ 4.37 µM)			
COc1ccc(-c2nnc(NC(=O)c3ccc(S(=O)(=O)N4CC(C)OC(C)C4)cc3)o2)c(OC)c1 (configuration not stated)	0	4.88 (≈ 9.71 µM)	4.91 (≈ 9.78 µM)	100	> 15.1			10.6 (≈ 21.1 µM)	> 15.1	3.22	25	66.7
CCOC(=O)c1ccc(NC(=O)CSc2c(C)[nH]c3ccccc23)cc1	0	> 11.1	3.49 (≈ 9.49 µM)	100	> 11.1			> 11.1	3.67 (≈ 9.95 µM)	6.05	0	46.7
O=C(Nc1nc(-c2ccccn2)cs1)c1ccc2c(c1)CCCC2	12.5	> 10.1	> 10.1	100	> 10.1			9.24 (≈ 27.5 µM)	> 10.1	1.91	50	60
